Experimental data pooled from the literature.
Each line is one published result; the experiments were not run side by side. Converted amounts (≈) assume the structure as drawn.

| SMILES | target or system | assay | system | setting | measurement | result |
| --- | --- | --- | --- | --- | --- | --- |
| Cn1c(COc2ccc3nc4ccc(=O)cc-4oc3c2)cnc1[N+](=O)[O-] | Mycobacterium tuberculosis | microbial growth | – | 7 days | MIC90 | > 256 µM |
| Cc1sc2c(c1C)C(c1ccc(Cl)cc1)=N[C@@H](CC(=O)OC(C)(C)C)c1nnc(C)n1-2 | Ramos | cell growth or viability, ATP luminescence | – | 72 h | IC50 | 0.545 µM |
| COc1cccc(/C=N/N2C(=O)c3ccccc3NC2c2cccc(OC)c2O)c1O (stereo not shown) | Mycobacterium tuberculosis | microbial growth | ATCC25177 H37RA | 14 days | MIC | > 128 µg/mL |
| Cn1c([N+](=O)[O-])cnc1COc1ccc2nc3ccc(=O)cc-3oc2c1 | Mycobacterium tuberculosis | microbial growth | – | 7 days | MIC90 | > 256 µM |
| CCOC(=O)C1=C(C)NC(=O)NC1c1cn(-c2ccccc2)nc1-c1ccccc1 (stereo not shown) | Mycobacterium tuberculosis | microbial growth, resazurin | H37RV | – | MIC | 62.1 µM |
| NNC(=O)c1ccncc1 | Mycobacterium tuberculosis | microbial growth | ATCC25177 H37RA | 14 days | MIC | 8 µg/mL |
| N.N.[Cl][Pt][Cl] | A-431 | cell growth or viability, MTT | – | 72 h | IC50 | 2.1 µM |
| CCOC(=O)C1=C(C)NC(=NN)NC1c1ccc(F)cc1 (stereo not shown) | Mycobacterium tuberculosis | microbial growth, resazurin | H37RV | – | MIC | 85.5 µM |
| C1N2CN3CN1CP(C2)C3.Cc1cc(C)n(C(C(=O)OC(C)C)n2nc(C)cc2C)n1.F[P-](F)(F)(F)(F)F.[Cu+] | A-431 | cell growth or viability, MTT | – | 72 h | IC50 | 11.3 µM |
| CCOC(=O)C1=C(C)N(C(C)=O)C(=O)NC1c1cn(-c2ccccc2)nc1-c1ccccc1 (stereo not shown) | Mycobacterium tuberculosis | microbial growth, resazurin | H37RV | – | MIC | 56.2 µM |
| CC[C@@]1(O)C(=O)OCc2c1cc1n(c2=O)Cc2cc3ccccc3nc2-1 | HepG2 | cell growth or viability, MTT | – | 48 h | IC50 | 10.1 µM |
| Cc1cc(C(=O)O)ccc1-c1c2ccc(=O)cc-2oc2cc(OCc3ccc([N+](=O)[O-])o3)ccc12 | Mycobacterium tuberculosis | microbial growth | – | 7 days | MIC90 | 240 µM (≈ 113 µg/mL) |
| COc1c(N2CC3CCCN(C(=O)OC(C)(C)C)C3C2)c(F)cc2c(=O)c(C(=O)OCc3cnc([N+](=O)[O-])s3)cn(C3CC3)c12 (stereo not shown) | Mycobacterium tuberculosis | microbial growth | H37RV | – | MIC | > 8 µM |
